{"data": "Measured values from different studies", "target": "RAC-alpha serine/threonine-protein kinase (AKT1, Homo sapiens, UniProt P31749)", "note": "Compare with care: the assays were run in different laboratories."}
{"Compound": "N#Cc1ccc(NC(=O)Nc2ccccc2)cc1", "test": "cell-free assay, competition with immobilised ligand", "setting": "25 µM", "quantity": "remaining binding", "result": "100%"}
{"Compound": "C1=C/COCc2cc(ccc2OCCN2CCCC2)Nc2nccc(n2)-c2cccc(c2)COC/1", "test": "binding", "setting": "0.1 µM", "quantity": "remaining binding", "result": "100%"}
{"Compound": "CO[C@@H]1[C@H](N(C)C(=O)c2ccccc2)C[C@H]2O[C@]1(C)n1c3ccccc3c3c4c(c5c6ccccc6n2c5c31)C(=O)NC4", "test": "enzyme activity, inhibitor", "setting": "1 µM", "quantity": "inhibition", "result": "7%"}
{"Compound": "C#Cc1cnc(Nc2ccnc(CO)c2)nc1Nc1ccccc1S(C)(=O)=NC#N (stereo not shown)", "test": "cell-free assay", "setting": "1 µM", "quantity": "remaining signal", "result": "100%"}
{"Compound": "CCCCC(=O)Nc1ccc(-c2ccc3ncn(CCC)c(=O)c3c2)cn1", "test": "binding, competition with immobilised ligand", "setting": "0.5 µM", "quantity": "remaining binding", "result": "100%"}
{"Compound": "COc1ccc2[nH]c3c4[nH]c5ccc(OC)cc5c4c4c(c3c2c1)C(=O)NC4=O", "test": "binding", "setting": "1 µM", "quantity": "remaining binding", "result": "72%"}
{"Compound": "Cc1cc(O)c(-c2ccc([C@@H](C)CN(C)C)cc2)c2c1[nH]c(=O)c1sccc12", "test": "enzyme activity, inhibitor", "setting": "0.1 µM", "quantity": "inhibition", "result": "-0.622%"}
{"Compound": "Cc1ccc(NC(=O)c2ccnc(C(F)(F)F)c2)cc1-c1cc(OCCO)nc(N2CCOCC2)c1", "test": "binding", "setting": "1 µM", "quantity": "remaining binding", "result": "99%"}
{"Compound": "C=CC(=O)N1CCC([C@@H]2CCNc3c(C(N)=O)c(-c4ccc(Oc5ccccc5)cc4)nn32)CC1", "test": "enzyme activity, inhibitor", "setting": "1 µM", "quantity": "inhibition", "result": "7%"}
{"Compound": "COc1ccc2oc(-c3ccc4nc(N)oc4c3)c/c(=N\\c3ccccc3NC(=O)CCN)c2c1", "test": "binding", "setting": "1 µM", "quantity": "remaining binding", "result": "91%"}
